Results taken from ChEMBL document CHEMBL4680093 (J Med Chem, 2016).

Key:
[1] = biological target: 11-beta-hydroxysteroid dehydrogenase 1 (Homo sapiens, UniProt P28845); assay: Inhibition of human 11beta-HSD1 expressed in HEK293 cells using cortisone by ELISA
[2] = Toxicity in female dog during 4-week repeated once daily oral-dose toxicity study; design: species or system Canis lupus familiaris; conditions: in vivo, time 4 weeks
How it was run: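 Dogs of both sexes were dosed orally once daily for 4 weeks at 25, 100 and 400 mg/kg. Toxicity was assessed and the NOAEL determined.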

[3] = Ratio of drug level in brain to plasma of mouse at 10 mg/kg, po measured after 2 hrs post dose; format: ADME, organism-based; conditions: read-out: BPR
How it was run: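 C57BL/6 mice received a single oral dose of 10 mg/kg in 0.5% methylcellulose/1% Tween80. Animals were sacrificed 2 h post-dose. Compound was measured in brain, liver, adipose and plasma (nmol/g), and tissue/plasma ratios were calculated.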

[4] = Volume of distribution at steady state in rat at 1 mg/kg, iv; format: ADME, organism-based; conditions: in vivo, read-out: Vdss
How it was run: (§1)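 Single-dose PK study. The iv dose was given in 10% hydroxypropyl-β-cyclodextrin and the oral dose in 0.5% methylcellulose/1% Tween80. Mouse and rat received 1 mg/kg iv and 5 mg/kg po. Dog received 0.5 mg/kg iv and 4 mg/kg po. CL, Vss, t1/2, AUC, Cmax, tmax and F were derived.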

[5] = Oral bioavailability in dog at 4 mg/kg; format: ADME, organism-based, Canis lupus familiaris; conditions: in vivo
How it was run: as §1

[6] = Toxicity in male mouse during 4-week repeated once daily oral-dose toxicity study; conditions: in vivo, time 4 weeks
How it was run: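 Mice of both sexes were dosed orally once daily for 4 weeks at 40, 100, 250 and 625 mg/kg. Toxicity was assessed and the NOAEL determined.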

[7] = biological target: T1, Mineralocorticoid receptor (Homo sapiens, UniProt P08235); assay: Agonist activity at mineralocorticoid receptor (unknown origin)
T1 sequence (P08235 whole entry): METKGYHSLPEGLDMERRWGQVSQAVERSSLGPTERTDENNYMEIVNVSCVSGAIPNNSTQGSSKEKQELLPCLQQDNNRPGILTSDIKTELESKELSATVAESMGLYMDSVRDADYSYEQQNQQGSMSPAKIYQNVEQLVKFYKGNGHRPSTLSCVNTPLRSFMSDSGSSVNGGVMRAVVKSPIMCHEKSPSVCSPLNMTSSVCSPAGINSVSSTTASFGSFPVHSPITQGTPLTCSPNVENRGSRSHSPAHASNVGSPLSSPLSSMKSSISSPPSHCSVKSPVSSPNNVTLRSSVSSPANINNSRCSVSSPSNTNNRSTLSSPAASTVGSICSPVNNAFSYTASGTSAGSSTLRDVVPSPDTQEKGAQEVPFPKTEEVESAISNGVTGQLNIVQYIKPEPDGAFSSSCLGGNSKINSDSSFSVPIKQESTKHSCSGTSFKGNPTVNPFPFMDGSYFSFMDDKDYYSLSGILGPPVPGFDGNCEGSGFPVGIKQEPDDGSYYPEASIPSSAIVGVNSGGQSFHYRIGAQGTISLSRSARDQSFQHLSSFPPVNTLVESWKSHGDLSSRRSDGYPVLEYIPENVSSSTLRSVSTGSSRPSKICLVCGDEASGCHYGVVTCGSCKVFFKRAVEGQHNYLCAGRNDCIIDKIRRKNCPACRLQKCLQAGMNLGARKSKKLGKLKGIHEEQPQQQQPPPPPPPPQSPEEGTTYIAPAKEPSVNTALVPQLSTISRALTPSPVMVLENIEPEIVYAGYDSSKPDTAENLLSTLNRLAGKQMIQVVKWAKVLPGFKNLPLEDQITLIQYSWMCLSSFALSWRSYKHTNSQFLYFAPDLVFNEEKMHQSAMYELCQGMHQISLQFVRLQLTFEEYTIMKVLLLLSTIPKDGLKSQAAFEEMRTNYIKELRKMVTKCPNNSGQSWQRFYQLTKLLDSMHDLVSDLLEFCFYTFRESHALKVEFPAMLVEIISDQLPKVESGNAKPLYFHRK

[8] = test system: Mus musculus; assay: Improvement in lipid profile in C57BL/6-Lep^ob (ob/ob) mouse assessed as triglyceride level at 20 mg/kg, po dosed once daily for 25 days co-treated with 300 mg/kg. po QD for 25 days metformin (reference value: 90.9 +/- 5.5 mg/dl); conditions: time 25 day
[9] = species on record: Homo sapiens; assay: Selectivity index, ratio of IC50 for human 11beta-HSD2 to IC50 for human 11beta-HSD1
[10] = test system: Mus musculus; assay: Improvement in lipid profile in C57BL/6-Lep^ob (ob/ob) mouse assessed as LDL cholesterol level at 20 mg/kg, po dosed once daily for 25 days (reference value: 30.3 +/- 0.8 mg/dl); format: functional; conditions: time 25 day
[11] = Drug level in mouse liver at 10 mg/kg, po measured after 2 hrs post dose; format: ADME, organism-based; conditions: in vivo
How it was run: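 C57BL/6 mice given a single oral 10 mg/kg dose in 0.5% methylcellulose plus 1% Tween80. Sacrifice at 2 h post-dose, with collection of brain, liver, adipose and plasma. Compound concentration expressed as nmol/g, along with tissue/plasma ratio.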

[12] = biological target: T2, Cytochrome P450 1A2 (Homo sapiens, UniProt P05177); assay: Inhibition of CYP1A2 in pooled human liver microsomes using phenacetin as substrate in presence of NADPH incubated for 10 mins by LC-MS/MS analysis
T2 sequence (P05177 whole entry): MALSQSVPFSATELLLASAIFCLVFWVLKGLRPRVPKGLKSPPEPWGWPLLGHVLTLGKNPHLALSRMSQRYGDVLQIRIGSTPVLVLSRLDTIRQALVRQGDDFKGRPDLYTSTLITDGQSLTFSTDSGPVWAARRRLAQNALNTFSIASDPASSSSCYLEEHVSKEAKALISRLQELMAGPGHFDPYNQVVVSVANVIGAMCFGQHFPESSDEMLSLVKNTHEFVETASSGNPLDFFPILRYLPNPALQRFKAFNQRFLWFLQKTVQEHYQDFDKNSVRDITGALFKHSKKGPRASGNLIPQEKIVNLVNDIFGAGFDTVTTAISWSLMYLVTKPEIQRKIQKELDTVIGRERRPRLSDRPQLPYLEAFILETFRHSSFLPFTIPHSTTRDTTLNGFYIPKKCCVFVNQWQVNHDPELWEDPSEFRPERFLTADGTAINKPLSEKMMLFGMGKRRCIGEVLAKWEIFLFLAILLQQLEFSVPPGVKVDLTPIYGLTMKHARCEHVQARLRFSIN

[13] = Reduction in nonfasting blood glucose level in C57BL/6-Lep^ob (ob/ob) mouse at 20 mg/kg, po dosed once daily for 25 days and co-treated with 300 mg/kg. po QD for 25 days metformin relative to control; design: scale not given: the % may be the effect or the level left; conditions: time 25 day
[14] = AUC in dog at 0.5 mg/kg, iv; format: ADME, organism-based, Canis lupus familiaris; design: dose 0.5 mg/kg; conditions: in vivo

Chain of 11-beta-hydroxysteroid dehydrogenase 1 (P28845 whole entry): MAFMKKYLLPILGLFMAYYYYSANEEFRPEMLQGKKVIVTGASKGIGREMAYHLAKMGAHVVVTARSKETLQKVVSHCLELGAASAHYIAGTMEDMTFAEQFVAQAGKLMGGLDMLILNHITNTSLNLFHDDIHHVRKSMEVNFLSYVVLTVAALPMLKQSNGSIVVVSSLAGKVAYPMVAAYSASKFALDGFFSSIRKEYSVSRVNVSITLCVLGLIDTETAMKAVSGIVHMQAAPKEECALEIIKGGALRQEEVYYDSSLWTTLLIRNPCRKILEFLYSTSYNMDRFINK

Q: Which results are given for C[C@@H]1CN(c2ccc(S(C)(=O)=O)cc2F)CCN1c1nccc(C(=O)NC2C3CC4CC2CC(O)(C4)C3)n1 (some centres undefined)?
A: IC50 [1]: 4.4 nM; NOAEL at 672 h [2]: 400 mg/kg; Kp at 2 h [3]: 0.04; Vd [4]: 2.1 L/kg; bioavailability [5]: 98%; NOAEL at 672 h [6]: 625 mg/kg; EC50 [7]: > 5000 nM; Activity [8]: 84.1 mg/dL; Ratio IC50 [9]: > 3000; Activity [10]: 17.1 mg/dL; Drug uptake [11]: 31 nmol/g; IC50 [12]: > 10000 nM; Activity [13]: 33%; AUC [14]: 1470 ng·h/mL
